Source: PubChem (Sanford-Burnham Center for Chemical Genomics)
Hits are enriched below; roughly 2.3% of the tested compounds scored in any of these assays.
Diaph act CS: activates diaphorase or chemically reduces, flagging diaphorase assay artifacts. Diaphorase/resazurin coupled assay, resorufin fluorescence, 16 min; active compounds read high; 1 = vehicle wells, 0 = NADH-free wells. activation factor at 20 µM. 0.005% of 190,000 active;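 active means diaphorase activity raised at least twofold by the compound at 20 µM; inactive means activation factor below 2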
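test system = bacterial diaphorase enzyme (C. kluyveri) | quantity = enzyme 0.07 U/mL final | reagent = NADH substrate 0.114 mM plus resazurin dye 0.1 mM, final | incubation = 16 min enzyme reaction, ambient temperature | buffer or medium = HEPES pH 7.4 buffer with MgCl2 and Tween 20 | signal = fluorescence of resorufin, 544 nm excitation, 590 nm emission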
FLuc inh counter: counter-screen for luciferase assay inhibitors: firefly luciferase inhibition; inhibition, % at 10 µM; ATPLite firefly luciferase biochemical luminescence, 10 min; AID 1006; P08659; 1.5% of 200,000 active;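 active means inhibition above about 50% when tested at 10 µM, limit read from the data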
Target sequence (P08659 whole entry, looked up): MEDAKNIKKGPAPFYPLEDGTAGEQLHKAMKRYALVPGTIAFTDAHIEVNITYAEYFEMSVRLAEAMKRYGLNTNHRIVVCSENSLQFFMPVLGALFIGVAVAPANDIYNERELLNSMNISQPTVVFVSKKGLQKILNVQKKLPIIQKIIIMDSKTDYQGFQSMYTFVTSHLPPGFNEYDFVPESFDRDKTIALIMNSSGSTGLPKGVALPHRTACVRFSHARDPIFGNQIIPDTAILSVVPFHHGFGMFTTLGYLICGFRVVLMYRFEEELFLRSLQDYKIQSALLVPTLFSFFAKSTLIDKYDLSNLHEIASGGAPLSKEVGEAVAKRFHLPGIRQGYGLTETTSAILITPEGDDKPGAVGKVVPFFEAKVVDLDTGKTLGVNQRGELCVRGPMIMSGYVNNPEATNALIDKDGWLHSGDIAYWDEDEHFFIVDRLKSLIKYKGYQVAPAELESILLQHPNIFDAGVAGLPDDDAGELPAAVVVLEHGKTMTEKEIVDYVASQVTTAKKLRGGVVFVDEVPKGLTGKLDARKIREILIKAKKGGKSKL
G6PDH CS: inhibits Leuconostoc G6PDH, flagging false hits in G6PDH-based assays. inhibition, % at 5 µM. 0.12% of 200,000 active. Purified L. mesenteroides G6PDH, diaphorase/resazurin coupled fluorescence, 45 min; in the data active means inhibition above about 50%
Diaphorase inh: counter-screen for diaphorase-based assays: diaphorase inhibitors and chemical oxidizers. 0.69% of 190,000 active. diaphorase resazurin-to-resorufin fluorescence, NADH, 16 min; bacterial (C. kluyveri) enzyme, not human. inhibition, % at 20 µM;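 active means primary screen inhibition at 20 µM above a set limit, cut at about 50% in these data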
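Assay system: diaphorase enzyme from Clostridium kluyveri; Input: enzyme working solution with 0.14 U/mL diaphorase; Timing: 16 min at room temperature; Technique: resorufin fluorescence, excitation 544 nm, emission 590 nm; Benchmarks: positive control minus NADH, DMSO neutral control.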
FLuc act counter: firefly luciferase counter-screen for stimulation assays; activation factor at 10 µM; ATPlite luciferase biochemical, luminescence, 10 min; 0 = ATP-free wells, 1 = DMSO control; AID 1027; 200,000 tested, under 10 active; P08659;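 active means luciferase activation factor, scaled between plate controls, of at least 2 with compound at 10 µM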
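Material: Luciferase/luciferin reagent mix | Doses: Test compounds dosed from 2 mM stocks in 100% DMSO | Timing: 10 min incubation after luciferase reagent addition, room temperature | Measured by: Luminescence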
Large screens that a line does not name were inactive.

Nc1ccc(-c2nc3ccc(N)cc3o2)cc1	FLuc inh counter 86.6
Cc1cc(/C=N/NC(=O)c2ccncc2)c(C)n1-c1ccccc1	FLuc inh counter 69.7
CCCCN(C(=O)NC(=O)Nc1nc2ccc(OC)cc2s1)S(C)(=O)=O	FLuc inh counter 50
N/C(=N\OC(=O)CCC1CCCC1)c1ccccc1	FLuc inh counter 88
CC(C)CN=Cc1c(O)c([N+](=O)[O-])cc2oc3c(c12)CCCC3	Diaphorase inh 56
COc1ccc2c(c1)-c1nc(/N=C/c3cccc(OC)c3O)sc1CC2	none
O=C(O/N=C(\c1ccccc1)c1ccncc1)c1ccccc1Cl	none
CNC(=O)c1ccsc1NC(=O)c1ccc2c(c1)CCCC2	FLuc inh counter 74.3
CC1(CC(=O)N/N=C/c2cc([N+](=O)[O-])c(O)cc2O)OCCO1	Diaphorase inh 60.2
COCCn1c(C)cc(C(=O)Cn2nc(C(=O)O)c3ccccc3c2=O)c1C	FLuc inh counter 91.2
C=CCn1c(C)cc(C(=O)Cn2nc(C(=O)O)c3ccccc3c2=O)c1C	FLuc inh counter 92.3
CC(=C/c1ccccc1)/C=N/NC(=O)c1cnccn1	FLuc inh counter 74.3
COc1ccc(-n2cc(C(=O)c3ccccc3O)cn2)cc1	FLuc inh counter 66
Cc1ccc(Nc2nnc(SCC(=O)NCCN3C(=O)CSC3=O)s2)cc1C	FLuc inh counter 82.0
CC(C)c1ccc(-c2nnc(N)s2)cc1	FLuc inh counter 80.3
O=C(/C=C/c1ccc(Cl)cc1Cl)N1CCc2ccccc21	FLuc inh counter 63
O=C(Nc1nnc(SCC(=O)N2CCOCC2)s1)c1ccccc1Cl	FLuc inh counter 85
CC(C)OCCCNc1ncnc2c1cnn2-c1ccccc1	FLuc inh counter 74.3
Cc1cc(/C=N/NC(=O)c2cccs2)c(C)n1-c1cnccn1	FLuc inh counter 54.9
COC(=O)c1ccc(-c2nc3cc(N)ccc3o2)cc1	FLuc inh counter 82.9
CNC(=S)NNS(=O)(=O)c1ccc(OC)cc1OC	none
Cc1ccc(Oc2c(CO)c(-c3ccccc3)nn2C)cc1	none
Cc1cccc(C(=O)N/N=C/c2ccccn2)c1	FLuc inh counter 51
CN(C)c1ccc(N/C=C/C(=O)c2ccccc2)cc1	FLuc inh counter 92
C/C(=N\NC(=O)c1ccc([N+](=O)[O-])c(C)c1)c1ccccc1Cl	none
Cc1ccc(-n2c(C)cc(/C=N/NC(=O)CC3(C)OCCO3)c2C)c(C)c1	none
Cc1nc(/C=C/c2ccccc2)[nH]c(=O)c1-c1ccccc1	none
CCOC(=O)CNC(=O)CSc1nnc(NC(=O)c2ccccc2Cl)s1	FLuc inh counter 69
CCOc1ccc2nc(NC(=O)Nc3ccccc3)sc2c1	none
COc1ccc(C2(C)NC(=O)N(CC(=O)Nc3ccc(S(=O)(=O)N4CCCC4)cc3)C2=O)cc1 (configuration not stated)	none
O=C(N/N=C/c1ccc(N2CCOCC2)cc1)c1cccs1	FLuc inh counter 52
CCOC(=O)C1CCN(C(=O)c2c(C)oc3c2C(=O)c2ccccc2C3=O)CC1	G6PDH CS 60
Nc1ccc(-c2nc3ccc(-c4nc5ccccc5o4)cc3[nH]2)cc1	none
Cc1ccc(-n2nc3c(n2)/C(=N/O)CC/C3=N\O)cc1	FLuc inh counter 67
CCOC(=O)C1=C(C)NC(=O)NC1c1c(C)nn(-c2ccccc2)c1Cl (configuration not stated)	Diaphorase inh 52
Cc1cccc(NC(=S)NN2CCN(C)CC2)c1	none
CCN1CCN(Cc2ccc(NC(=O)Nc3ccccc3)cc2)CC1	FLuc inh counter 64.2
COCCSc1ccccc1C(=O)N1CCN(Cc2ccc3c(c2)OCO3)CC1	none
CC(CC(=O)O)Nc1ccccc1O (configuration not stated)	none
NC1=NC(=O)/C(=C\c2cc([N+](=O)[O-])ccc2Cl)S1	none
CCO[C@@H]1OC(C(=O)Nc2ccccc2)=C[C@H](c2ccccc2)[C@H]1CCCO	none
CSc1cccc(NC(=O)/C=C/c2ccccc2)c1	none
NS(=O)(=O)c1ccc(CCNC(=O)c2cccc([N+](=O)[O-])c2)cc1	none
C(=N\NC1=Nc2cccc3cccc1c23)/c1ccccn1	FLuc inh counter 66
COCCCNC(=O)CCC(=O)NNc1nc2ccccc2c2nc(C)nn12	none
CC(C)=CC(=O)Nc1ccc2c(c1)OCO2	FLuc inh counter 51.1
O=C(COC(=O)C(O)c1ccccc1)c1ccc2c(c1)OCCO2 (configuration not stated)	FLuc inh counter 84.0
Cc1csc(Nc2ccccc2)n1	none
CCCCSCCCNC(=O)Nc1ccc(CC)cc1	none
Cc1cccc(/C=N/NC(=O)c2ccc(Br)cc2)c1	FLuc inh counter 54
O=C(NNC(=O)C1CCCN(S(=O)(=O)c2cccc(F)c2)C1)C1CC1 (configuration not stated)	none
CC(=O)Nc1ccc(Cl)cc1C(=O)O	none
CCCCN(C(=S)Nc1cccc(C)c1C)c1c(N)n(CCC)c(=O)[nH]c1=O	none
COc1ccc(OC)c(C(c2nnnn2CCc2ccccc2)N2CCC(C(N)=O)CC2)c1 (configuration not stated)	none
CCCCN(C(=O)c1cccc2c(=O)c(C)c(-c3ccccc3)oc12)c1ccccc1	none
Cc1csc(SCC(=O)NC(C)c2ccccc2)n1 (configuration not stated)	none
CC(C)c1ccc(/C=C/c2ccc(=O)n(C)n2)cc1	FLuc inh counter 83
CC(C)c1ccc(-c2nc(N3CCCCC3)[nH]c(=O)c2C#N)cc1	none
CN(CC(CC(=O)Nc1nncs1)c1ccccc1)S(=O)(=O)c1ccc(Br)cc1 (configuration not stated)	none
Nc1n[nH]c(N)c1N=Nc1ccc(Cl)cc1Cl	none
COc1ccc(C(=O)NC(=S)NCCO)cc1Br	none
OCc1ccc(O)c2ncccc12	G6PDH CS 53
CCOC(=O)N1CCN(Cc2ccc(O)c3ncccc23)CC1	Diaphorase inh 72
CCO[C@@H]1OC(C(=O)Nc2ccccc2)=C[C@H](c2ccc(Br)cc2)[C@H]1CCCO	Diaphorase inh 56.1
O=c1[nH]c2ccccc2nc1/C=C/c1ccc(Cl)cc1	FLuc inh counter 70
CCc1nc2cc([N+](=O)[O-])c([N+](=O)[O-])cc2[nH]1	none
Cc1cc(-c2ccccc2)nc(Cl)c1C#N	none
Oc1ccc(CN2CCC(Cc3ccccc3)CC2)c2cccnc12	Diaphorase inh 62
Cc1ccc(C)c(S(=O)(=O)Nc2ccc(C(N)=O)cc2)c1	Diaphorase inh 57
Cc1ccc(C(=O)/C=C/Nc2ccc([N+](=O)[O-])cc2Br)cc1	none
